Calls of active or inactive are those of the source. No cut-off for these calls is given here.

Here are results for two compounds from ChEMBL document CHEMBL1153828, “Structures of the tyrosine kinase domain of fibroblast growth factor receptor in complex with inhibitors” (Science, 1997).

In experiment [1] the target is T1, Platelet-derived growth factor receptor (Mus musculus) (UniProt P05622+P26618). Description: Inhibition of PDGFR in mouse NIH/3T3 cells assessed as PDGF-stimulated Erk2 activation by immunoblotting. The format is cell-based. Particulars: NIH3T3. (Immunoblotting shows a protein as a band on a membrane.)
The target in experiment [2] is Epidermal growth factor receptor (Mus musculus) (UniProt Q01279). Description: Inhibition of EGF-stimulated EGFR phosphorylation in mouse HER14 cells by immunoblotting. Type of experiment: cell-based. The essentials: (§1)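 Cells were preincubated with a range of inhibitor concentrations for 5 min at 37°C, then stimulated for 5 min at 37°C (unstimulated controls kept): PDGF 40 ng/ml for PDGFR, insulin 1 μg/ml for insulin receptor, EGF 100 ng/ml for EGFR. Lysates were immunoprecipitated with receptor-specific antibodies, run on SDS-PAGE and immunoblotted with anti-phosphotyrosine.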
Chain of Epidermal growth factor receptor (Mus musculus) (Q01279 whole entry): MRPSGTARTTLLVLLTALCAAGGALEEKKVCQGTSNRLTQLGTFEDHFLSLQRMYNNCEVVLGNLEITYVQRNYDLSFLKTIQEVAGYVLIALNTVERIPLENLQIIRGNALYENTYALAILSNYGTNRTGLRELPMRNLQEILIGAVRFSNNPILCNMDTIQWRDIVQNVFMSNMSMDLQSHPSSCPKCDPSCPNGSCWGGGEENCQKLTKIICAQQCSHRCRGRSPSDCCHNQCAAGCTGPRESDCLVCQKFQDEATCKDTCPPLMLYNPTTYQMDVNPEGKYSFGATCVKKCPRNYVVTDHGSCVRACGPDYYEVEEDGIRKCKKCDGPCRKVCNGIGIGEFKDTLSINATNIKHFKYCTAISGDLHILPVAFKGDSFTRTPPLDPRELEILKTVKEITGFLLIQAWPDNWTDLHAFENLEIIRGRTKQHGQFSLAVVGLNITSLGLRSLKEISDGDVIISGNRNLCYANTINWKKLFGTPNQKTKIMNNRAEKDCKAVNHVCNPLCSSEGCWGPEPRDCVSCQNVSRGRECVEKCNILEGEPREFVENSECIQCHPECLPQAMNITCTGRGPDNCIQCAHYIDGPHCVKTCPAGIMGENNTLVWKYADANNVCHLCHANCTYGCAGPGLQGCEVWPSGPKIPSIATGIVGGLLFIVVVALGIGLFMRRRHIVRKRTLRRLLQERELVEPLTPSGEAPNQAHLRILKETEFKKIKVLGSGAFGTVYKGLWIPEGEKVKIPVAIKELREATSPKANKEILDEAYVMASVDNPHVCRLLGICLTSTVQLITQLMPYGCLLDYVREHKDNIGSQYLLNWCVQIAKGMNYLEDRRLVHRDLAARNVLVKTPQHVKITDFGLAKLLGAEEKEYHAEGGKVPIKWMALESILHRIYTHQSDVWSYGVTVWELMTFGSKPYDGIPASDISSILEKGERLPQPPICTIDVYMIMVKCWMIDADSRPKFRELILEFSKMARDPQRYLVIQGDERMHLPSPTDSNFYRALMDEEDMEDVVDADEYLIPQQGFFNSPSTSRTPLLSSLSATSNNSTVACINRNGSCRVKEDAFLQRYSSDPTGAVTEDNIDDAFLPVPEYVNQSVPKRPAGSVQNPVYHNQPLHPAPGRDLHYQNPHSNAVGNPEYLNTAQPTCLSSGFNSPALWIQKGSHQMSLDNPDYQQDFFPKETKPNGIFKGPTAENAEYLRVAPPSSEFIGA

For experiment [3] the target is unchanged. Description: Inhibition of EGFR in mouse HER14 cells assessed as inhibition of EGF-stimulated Shc phosphorylation by immunoblotting. The format is cell-based. Put shortly: (§2)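 Cells were preincubated with a range of inhibitor concentrations for 5 min at 37°C, then stimulated for 5 min at 37°C: PDGF 40 ng/ml, insulin 1 μg/ml or EGF 100 ng/ml. Whole-lysate portions went directly to SDS-PAGE and anti-phosphotyrosine immunoblotting, and substrate phosphoproteins were located by position.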

Experiment [4] addresses T1, Platelet-derived growth factor receptor (Mus musculus). The experiment in a line: Inhibition of PDGFR in mouse NIH/3T3 cells assessed as inhibition of PDGF-stimulated phospholipase C gamma phosphorylation by immunoblotting. The format is cell-based. As to conditions: NIH3T3. Put shortly:
as §2

The target in experiment [5] is Insulin receptor (Mus musculus) (UniProt P15208). The experiment in a line: Inhibition of insulin-stimulated insulin receptor beta subunit autophosphorylation in mouse NIHIR cells. Type of experiment: cell-based. Put shortly: as §1
Chain of Insulin receptor (Mus musculus) (P15208 28-748 limits assumed): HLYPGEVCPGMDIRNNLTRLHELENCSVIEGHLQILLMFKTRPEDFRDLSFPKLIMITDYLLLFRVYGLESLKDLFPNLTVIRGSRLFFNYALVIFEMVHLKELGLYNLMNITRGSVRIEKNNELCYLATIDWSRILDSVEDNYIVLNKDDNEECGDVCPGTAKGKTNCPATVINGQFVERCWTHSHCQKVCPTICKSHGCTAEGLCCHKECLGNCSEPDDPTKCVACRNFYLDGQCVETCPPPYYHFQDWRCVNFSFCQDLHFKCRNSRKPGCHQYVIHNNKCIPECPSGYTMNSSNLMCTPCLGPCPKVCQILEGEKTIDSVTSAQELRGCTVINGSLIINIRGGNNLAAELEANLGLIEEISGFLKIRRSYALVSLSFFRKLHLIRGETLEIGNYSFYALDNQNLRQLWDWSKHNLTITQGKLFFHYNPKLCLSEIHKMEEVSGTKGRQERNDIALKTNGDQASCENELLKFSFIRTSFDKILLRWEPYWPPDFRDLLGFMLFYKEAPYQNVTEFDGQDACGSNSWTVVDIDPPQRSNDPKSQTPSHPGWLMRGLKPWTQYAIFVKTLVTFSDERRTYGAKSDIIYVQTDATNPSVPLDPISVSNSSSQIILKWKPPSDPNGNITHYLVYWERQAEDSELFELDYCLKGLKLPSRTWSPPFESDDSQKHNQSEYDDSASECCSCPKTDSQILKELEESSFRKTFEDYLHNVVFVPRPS
Chain of Insulin receptor (Mus musculus) (P15208 753-1372 limits assumed): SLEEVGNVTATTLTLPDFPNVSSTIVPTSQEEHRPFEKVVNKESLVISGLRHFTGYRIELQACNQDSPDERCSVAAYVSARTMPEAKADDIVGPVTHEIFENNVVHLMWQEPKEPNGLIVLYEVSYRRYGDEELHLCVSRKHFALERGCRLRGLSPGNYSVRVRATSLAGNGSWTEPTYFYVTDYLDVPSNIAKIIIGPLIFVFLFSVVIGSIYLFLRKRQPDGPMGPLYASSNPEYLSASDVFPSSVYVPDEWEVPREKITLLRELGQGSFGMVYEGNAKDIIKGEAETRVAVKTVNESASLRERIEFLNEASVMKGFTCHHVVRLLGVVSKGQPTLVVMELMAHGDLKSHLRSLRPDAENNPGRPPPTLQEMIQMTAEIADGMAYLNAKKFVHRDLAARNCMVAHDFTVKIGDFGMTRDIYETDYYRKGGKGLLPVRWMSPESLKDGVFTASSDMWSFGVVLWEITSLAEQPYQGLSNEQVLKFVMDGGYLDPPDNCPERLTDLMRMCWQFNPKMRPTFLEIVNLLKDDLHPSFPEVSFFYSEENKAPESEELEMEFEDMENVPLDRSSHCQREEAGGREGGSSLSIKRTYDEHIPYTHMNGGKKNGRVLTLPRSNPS
Experiment [6] has the same target. Description: Inhibition of insulin receptor in mouse NIHIR cells assessed as inhibition of insulin-stimulated IRS1 phosphorylation. The format is cell-based. Put shortly:
as §2

In experiment [7] the test system is NIH3T3. The experiment in a line: Growth inhibition of mouse NIH/3T3 cells assessed as inhibition of acidic FGF-stimulated [3H]thymidine incorporation. Type of experiment: functional, cell-based. The essentials:
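NIH 3T3 cells, untreated or pretreated with inhibitor at 50 μM, were stimulated with aFGF and then labeled with [3H]thymidine. Thymidine incorporation was measured after 24 hours.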

In experiment [8] the target is T1, Platelet-derived growth factor receptor (Mus musculus). Description: Inhibition of PDGFR in mouse NIH/3T3 cells assessed as inhibition of PDGF-stimulated tyrosine autophosphorylation by immunoblotting. The format is cell-based. As to conditions: NIH3T3. The essentials: as §1
The target in experiment [9] is Insulin receptor (Mus musculus) (UniProt P15208). The experiment in a line: Inhibition of insulin receptor tyrosine phosphorylation in mouse NIH3T3 cells. The format is cell-based. The essentials: as §1
The target in experiment [10] is Fibroblast growth factor receptor 1 (Homo sapiens, UniProt P11362). Description: Inhibition of FGFR1K autophosphorylation activity assessed as [32P] incorporation.
Chain of Fibroblast growth factor receptor 1 (Homo sapiens, UniProt P11362) (P11362 whole entry): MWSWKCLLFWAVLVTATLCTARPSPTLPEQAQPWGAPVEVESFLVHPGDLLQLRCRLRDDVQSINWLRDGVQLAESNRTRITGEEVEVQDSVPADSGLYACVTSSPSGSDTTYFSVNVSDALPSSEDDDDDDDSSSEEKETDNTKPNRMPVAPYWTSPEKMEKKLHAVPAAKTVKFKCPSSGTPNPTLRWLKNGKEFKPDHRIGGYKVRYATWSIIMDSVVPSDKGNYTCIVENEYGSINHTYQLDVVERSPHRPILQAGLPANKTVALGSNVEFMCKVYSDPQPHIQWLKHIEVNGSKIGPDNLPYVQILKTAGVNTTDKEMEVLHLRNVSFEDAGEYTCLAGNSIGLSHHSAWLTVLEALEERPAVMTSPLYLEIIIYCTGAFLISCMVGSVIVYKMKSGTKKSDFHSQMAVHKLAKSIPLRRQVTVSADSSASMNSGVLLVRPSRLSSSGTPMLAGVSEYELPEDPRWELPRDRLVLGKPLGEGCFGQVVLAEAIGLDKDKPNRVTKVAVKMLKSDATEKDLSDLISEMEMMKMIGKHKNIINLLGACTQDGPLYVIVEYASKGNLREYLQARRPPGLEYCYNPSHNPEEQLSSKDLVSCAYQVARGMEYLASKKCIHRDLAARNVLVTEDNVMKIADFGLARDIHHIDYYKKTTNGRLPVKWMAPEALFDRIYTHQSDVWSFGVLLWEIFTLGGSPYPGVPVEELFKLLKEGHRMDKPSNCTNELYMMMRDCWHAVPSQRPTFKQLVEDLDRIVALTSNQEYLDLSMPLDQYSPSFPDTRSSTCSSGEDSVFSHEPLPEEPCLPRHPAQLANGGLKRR
For experiment [11], the target named is Epidermal growth factor receptor (Mus musculus) (UniProt Q01279). Description: Inhibition of EGFR phosphorylation in mouse NIH/3T3 cells at 200 uM. As to conditions: NIH3T3. The format is cell-based.
For experiment [12] the target is unchanged. Description: Inhibition of EGFR in mouse HER14 cells assessed as inhibition of EGF-stimulated ERK2 activation by immunoblotting. Type of experiment: cell-based.
In experiment [13] the target is Fibroblast growth factor receptor 1 (Mus musculus, UniProt P16092). The experiment in a line: Inhibition of acidic FGF-stimulated FGFR1 tyrosine autophosphorylation in mouse NIH/3T3 cells by immunoblotting. The format is cell-based, NIH3T3.
Chain of Fibroblast growth factor receptor 1 (Mus musculus, UniProt P16092) (P16092 whole entry): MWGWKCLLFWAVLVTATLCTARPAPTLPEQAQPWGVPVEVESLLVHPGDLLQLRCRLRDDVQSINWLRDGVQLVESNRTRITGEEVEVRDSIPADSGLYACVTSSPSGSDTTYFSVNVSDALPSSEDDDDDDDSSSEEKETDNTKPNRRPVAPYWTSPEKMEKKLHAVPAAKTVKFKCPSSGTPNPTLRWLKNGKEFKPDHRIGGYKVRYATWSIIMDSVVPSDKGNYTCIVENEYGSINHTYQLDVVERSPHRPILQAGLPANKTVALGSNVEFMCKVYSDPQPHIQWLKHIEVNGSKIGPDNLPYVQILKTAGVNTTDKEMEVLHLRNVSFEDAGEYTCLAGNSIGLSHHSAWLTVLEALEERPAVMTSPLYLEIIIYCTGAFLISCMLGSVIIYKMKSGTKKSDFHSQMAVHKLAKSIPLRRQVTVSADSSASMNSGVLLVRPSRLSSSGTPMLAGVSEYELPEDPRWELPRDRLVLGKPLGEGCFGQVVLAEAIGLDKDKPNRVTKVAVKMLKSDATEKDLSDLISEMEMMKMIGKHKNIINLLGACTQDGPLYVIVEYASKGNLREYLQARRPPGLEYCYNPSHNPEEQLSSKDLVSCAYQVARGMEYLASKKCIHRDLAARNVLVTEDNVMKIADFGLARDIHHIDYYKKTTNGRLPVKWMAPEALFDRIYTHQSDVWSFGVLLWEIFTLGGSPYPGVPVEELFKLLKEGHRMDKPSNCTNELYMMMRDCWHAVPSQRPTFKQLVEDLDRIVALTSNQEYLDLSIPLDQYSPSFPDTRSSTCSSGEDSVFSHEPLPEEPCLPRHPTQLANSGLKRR
The target in experiment [14] is T1, Platelet-derived growth factor receptor (Mus musculus). The experiment in a line: Inhibition of PDGFR tyrosine phosphorylation in mouse NIH3T3 cells. The format is cell-based. The essentials: as §1

For `Cc1c[nH]c(/C=C2\C(=O)Nc3ccccc32)c1CCC(=O)O`, the outcome in [1], in experiment [2], in experiment [3], in experiment [4], in experiment [5] and in experiment [6] was Active. For the same compound, the result in [7], in experiment [8] and in experiment [12] was Active. Besides, the outcome in experiment [9] and in experiment [11] was inactive. Besides, the IC50 in experiment [10] and in [13] was 10 µM throughout.
As for `O=CN1CCN(c2ccc(/C=C3\C(=O)Nc4ccccc43)cc2)CC1`, the result in [1], in [4], in [14], in [5], in [6] and in [7] was Active. In addition, the outcome in experiment [8] and in [9] was Active. Also, the values for the IC50 in [10] and in experiment [13] were 10 µM and 20 µM, respectively. Besides, the result in experiment [11] was inactive.
